Laboratory results reported in BindingDB's records for doi:10.1021/jm049696n (Human Biomolecular Research Institute, 2005).

How the values were obtained:
CYP2D6 = CYP2D6 (Homo sapiens, UniProt P10635); test: Inhibitory concentration value against human cytochrome P-450 2D6
In short: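 Baculovirus insect-cell microsomes coexpressing each CYP with reductase and b5, in 0.2 M potassium phosphate pH 8.0. Vivid blue substrate O-dealkylation used 5 µM substrate with 10 nM enzyme for 2B6, 10 µM with 5 nM for 2C19, 10 µM with 10 nM for 2D6, and 10 µM with 5 nM for 2E1. Inhibitor 0.02–400 or 0.14–300 µM. NADPH-generating system, 40 min at room temperature, fluorescence 405/460 nm. IC50 is the mean of three ± SD.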

CYP3A4 = CYP3A4 (Homo sapiens, UniProt P08684); test: Inhibitory concentration value against human cytochrome P-450 3A4
In short: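 Human liver microsomes (0.4 mg) in 0.05 M potassium phosphate, pH 7.5, with an NADPH-generating system, DETAPAC and 3 mM MgCl2. Inhibitor at 0.02–400 µM. Started with 0.2 mM testosterone and run 30 min at 37 °C with shaking. Stopped with ethyl acetate, then extracted. 6β-hydroxytestosterone measured by reverse-phase HPLC with UV detection at 254 nm. IC50 values are the mean of at least three determinations ± SD.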

CYP2E1 = CYP2E1 (Homo sapiens, UniProt P05181); test: Inhibitory concentration value against human cytochrome P-450 2E1
In short: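 Baculovirus-expressed CYP2E1 (co-expressing P450 reductase and cytochrome b5), 5 nM final, with 10 µM Vivid blue substrate in 0.2 M potassium phosphate pH 8.0. Inhibitor at eight levels from 0.02 to 400 µM, or six from 0.14 to 300 µM. Started with an NADPH-generating system, then 40 min at room temperature. O-dealkylated product read by fluorescence (ex 405/em 460 nm). IC50 is the mean of three experiments.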

CYP3A4, sequence (P08684 whole entry): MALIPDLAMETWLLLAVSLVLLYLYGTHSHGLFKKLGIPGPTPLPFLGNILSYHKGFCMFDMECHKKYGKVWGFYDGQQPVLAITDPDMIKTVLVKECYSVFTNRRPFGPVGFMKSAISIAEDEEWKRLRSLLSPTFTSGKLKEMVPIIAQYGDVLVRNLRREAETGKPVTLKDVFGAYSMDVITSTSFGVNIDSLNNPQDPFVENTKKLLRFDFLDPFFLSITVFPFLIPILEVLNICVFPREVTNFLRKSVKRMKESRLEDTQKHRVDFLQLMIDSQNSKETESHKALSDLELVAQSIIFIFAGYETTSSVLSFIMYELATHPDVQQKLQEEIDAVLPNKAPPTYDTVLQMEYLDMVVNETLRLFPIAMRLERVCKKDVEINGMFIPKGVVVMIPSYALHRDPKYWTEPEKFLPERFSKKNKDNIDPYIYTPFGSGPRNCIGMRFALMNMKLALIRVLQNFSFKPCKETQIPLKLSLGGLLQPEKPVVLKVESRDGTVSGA
CYP2D6, sequence (P10635 whole entry): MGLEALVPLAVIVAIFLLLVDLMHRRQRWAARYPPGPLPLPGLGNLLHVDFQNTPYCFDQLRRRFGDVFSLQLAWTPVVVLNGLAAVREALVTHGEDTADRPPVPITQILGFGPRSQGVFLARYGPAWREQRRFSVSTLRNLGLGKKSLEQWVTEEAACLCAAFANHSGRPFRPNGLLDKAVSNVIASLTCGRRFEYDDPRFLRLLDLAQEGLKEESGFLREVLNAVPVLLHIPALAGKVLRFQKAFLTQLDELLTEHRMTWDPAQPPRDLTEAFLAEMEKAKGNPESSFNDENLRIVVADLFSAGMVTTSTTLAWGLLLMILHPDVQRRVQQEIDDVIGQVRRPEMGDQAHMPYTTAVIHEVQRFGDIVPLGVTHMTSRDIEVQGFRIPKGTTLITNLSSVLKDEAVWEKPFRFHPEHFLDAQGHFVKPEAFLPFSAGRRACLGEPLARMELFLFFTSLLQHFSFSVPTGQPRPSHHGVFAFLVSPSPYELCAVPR
CYP2E1, sequence (P05181 whole entry): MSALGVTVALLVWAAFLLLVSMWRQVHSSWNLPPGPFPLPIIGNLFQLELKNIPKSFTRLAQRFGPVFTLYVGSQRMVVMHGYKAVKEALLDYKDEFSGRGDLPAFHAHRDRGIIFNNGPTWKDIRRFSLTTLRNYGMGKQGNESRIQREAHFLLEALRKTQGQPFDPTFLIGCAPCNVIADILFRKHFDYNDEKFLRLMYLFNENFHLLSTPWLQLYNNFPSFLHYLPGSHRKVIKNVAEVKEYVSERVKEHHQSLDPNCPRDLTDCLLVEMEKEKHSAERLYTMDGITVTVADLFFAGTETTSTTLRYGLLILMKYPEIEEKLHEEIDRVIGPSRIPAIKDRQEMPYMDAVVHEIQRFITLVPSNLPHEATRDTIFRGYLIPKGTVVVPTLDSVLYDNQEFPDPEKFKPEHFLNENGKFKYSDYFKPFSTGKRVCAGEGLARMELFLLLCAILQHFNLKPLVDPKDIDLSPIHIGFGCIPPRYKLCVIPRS

NCc1ccc(-c2cccnc2)s1 [US8609708, 31]
IC50 (CYP2D6): 197 µM | IC50 (CYP3A4): 77.5 µM

O=NCc1ccc(-c2cccnc2)o1 [US8609708, 24]
IC50 (CYP2E1): > 400 µM | IC50 (CYP2D6): > 400 µM | IC50 (CYP3A4): > 400 µM
